For data set [1], the target named is T1, Mitogen-activated protein kinase; ERK1/ERK2 (Homo sapiens) (UniProt P27361+P28482). Kind of data set: Induction of Erk1/2 phosphorylation in human T98G cells at 20 uM measured after 24 hrs by Western blot analysis. In kind it is cell-based. In a few lines:
(§1)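 T98G exposed to 20 μM for 5−120 min or 24 h, with or without 5 mM NAC. Lysates (Tris/deoxycholate/SDS/IGEPAL with protease and phosphatase inhibitors) immunoblotted with anti-p-ERK, ERK1/2 (1:1000), p-p38, p38; ECL detection; phospho signals normalized to total ERK1/2 or p38. Three experiments.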
A general note: In western blotting, separated proteins are transferred to a membrane and probed.

Data set [2] has as its system T98G. Kind of data set: Induction of apoptosis in human T98G cells assessed as increase in ROS production at 20 uM after 24 hrs by DCFH-DA staining-based flow cytometric analysis. In kind it is functional, cell-based. The essentials:
(§2)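 T98G incubated with 20 μM, with or without 5 mM NAC pretreatment, for 5−120 min or 24 h; washed, resuspended at 2 × 10^5 cells/mL in HBSS with 10 μM DCFH-DA, 20 min at 37 °C; DCF fluorescence read by flow cytometry (FL1), also viewed by fluorescence microscopy.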

Data set [3] concerns T98G. The experiment in a line: Induction of apoptosis in human T98G cells assessed as cleavage PARP protein level at 20 uM after 24 hrs by Western blot analysis in presence of 5 mM NAC. In kind it is functional, cell-based. In a few lines: (§3)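 T98G exposed to 20 μM for various times (0−48 h), NAC 5 mM where stated. Total lysates, or digitonin-permeabilized cytosolic and mitochondrial fractions (10000g, 15 min, 4 °C) for cytochrome c, blotted for caspase-3, caspase-9, PARP (1:1000), Bcl-2 (1:500), cytochrome c; β-actin loading control; ECL detection. Three experiments.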

Data set [4] deals with T98G. Kind of data set: Induction of cell cycle arrest in human T98G cells assessed as accumulation at G2/M phase at 1 to 20 uM after 48 hrs by flow cytometric analysis. The data set is classed as functional, cell-based. In a few lines: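 2 × 10^5 cells per dish exposed 48 h (1−20 μM per legend); harvested, fixed in cold 70% ethanol at −20 °C, stained with propidium iodide plus RNase A (100 U/mL) 30 min at room temperature; percentage in G1, S, G2/M by flow cytometry. Three experiments in triplicate.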
A general note: A flow cytometer gives signals particle by particle.

In data set [5] the target is T1, Mitogen-activated protein kinase; ERK1/ERK2 (Homo sapiens). Kind of data set: Induction of Erk1/2 phosphorylation in human T98G cells at 20 uM measured every 5 mins for 2 hrs by Western blot analysis. In kind it is cell-based. The essentials: as §1
Data set [6] concerns T98G. The experiment in a line: Induction of apoptosis in human T98G cells assessed as increase in mitochondrial depolarization at 20 uM after 24 hrs by […] fluorescence analysis. The data set is classed as functional. In a few lines:
(§4)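 T98G treated with 20 μM for 4−24 h (NAC 5 mM where stated), then loaded with 5 nM TMRE for 30 min at 37 °C; fluorescence by flow cytometry (FL-2); percentage of cells with depolarized mitochondria reported. Three experiments in triplicate (n = 3 for NAC set).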

The target of data set [7] is T2, MAP kinase p38 (Homo sapiens) (UniProt O15264+Q15759+Q16539+P53778). Kind of data set: Induction of p38 phosphorylation in human T98G cells at 20 uM measured after 24 hrs by Western blot analysis. In kind it is cell-based. The essentials: as §1
Data set [8] deals with T98G. The experiment in a line: Anticancer activity against human T98G cells assessed as decrease in cell viability at 20 uM after 48 hrs by MTT assay. In kind it is functional, cell-based. The essentials: (§5)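 Cells (T98G, U87-MG, NHA; 3 × 10^4 per well) plated, next day exposed to serial dilutions (1−50 μM) for 48 h at 37 °C, 5% CO2. MTT (5 mg/mL) added for 3 h; crystals solubilized in 50% DMF/20% SDS pH 4.5; OD at 620 nm. Viability = % of DMSO (0.1% final) controls. Means ± SEM, three experiments in triplicate.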
(In general: Tetrazolium assays rely on reduction of a dye to a coloured formazan, in cell work by metabolically active cells.)

A short description of data set [9]: Toxicity in mouse. In kind it is organism-based. As to conditions: in vivo.
In data set [10] the test system is T98G. Kind of data set: Induction of apoptosis in human T98G cells assessed as decrease in mitochondrial depolarization at 20 uM after 24 hrs by […] fluorescence analysis in presence of 5 mM NAC. The data set is classed as functional, cell-based. In a few lines: as §4
For data set [11], the system named is T98G. Kind of data set: Induction of apoptosis in human T98G cells assessed as increase in mitochondrial depolarization at 20 uM by […] fluorescence analysis. In kind it is functional, cell-based. As to conditions: TDE = time-dependent effect. In a few lines:
as §4

The test system of data set [12] is T98G. Kind of data set: Induction of apoptosis in human T98G cells assessed as increase in caspase-9 expression level at 20 uM after 8 hrs by Western blot analysis. The data set is classed as functional, cell-based. In a few lines: as §3
Data set [13] has as its system T98G. The experiment in a line: Induction of apoptosis in human T98G cells assessed as increase in subG1 population after 24 to 48 hrs by propidium iodide staining based flow cytometric analysis. In kind it is functional, cell-based. In a few lines:
(§6)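 Cells treated 1−50 μM for 24 or 48 h, washed in PBS, resuspended in 0.1% sodium citrate, 0.1% Triton X-100, 50 μg/mL propidium iodide, 30 min at 4 °C in dark. Nuclei analyzed by flow cytometry, DNA on log scale, debris gated out; percent hypodiploid (sub-G1) nuclei reported. Three experiments in triplicate.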

A further data set concerns U-87 MG. Kind of data set: Induction of apoptosis in human U87MG cells at 50 uM after 48 hrs by propidium iodide staining based flow cytometric analysis. As to conditions: U-87MG ATCC. The data set is classed as functional, cell-based. In a few lines:
as §6

Data set [14] has as its system T98G. The experiment in a line: Induction of apoptosis in human T98G cells assessed as increase in cytosolic cytochrome c release at 20 uM after 8 hrs by Western blot analysis. The data set is classed as functional, cell-based. In a few lines: as §3
Data set [15] relates to T98G. Kind of data set: Induction of apoptosis in human T98G cells assessed as increase in ROS production at 20 uM measured every 5 mins for 5 to 120 mins by DCFH-DA staining-based flow cytometric analysis in presence of 5 mM NAC. The data set is classed as functional, cell-based. In a few lines:
as §2

In data set [16] the test system is T98G. The experiment in a line: Induction of apoptosis in human T98G cells assessed as increase in caspase-3 expression level at 20 uM after 24 hrs by Western blot analysis. The data set is classed as functional, cell-based. The essentials:
as §3

Data set [17] has as its system T98G. The experiment in a line: Induction of apoptosis in human T98G cells assessed as caspase activation at 20 uM after 24 hrs pretreated with 25 uM pancaspase inhibitor Z-VAD-FMK. In kind it is functional, cell-based. In a few lines:
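T98G pretreated with Z-VAD-FMK (25 μM), then exposed to test agent; apoptotic (hypodiploid) nuclei quantified by propidium iodide flow cytometry. Means ± SEM, three experiments in triplicate.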

Data set [18] relates to T98G. Kind of data set: Induction of apoptosis in human T98G cells assessed as increase in mitochondrial depolarization at 20 uM after 4 hrs by […] fluorescence analysis. In kind it is functional, cell-based. In a few lines: as §4
Data set [19] relates to T98G. Kind of data set: Induction of apoptosis in human T98G cells assessed as increase in ROS production at 20 uM measured every 5 mins for 5 to 120 mins by DCFH-DA staining-based flow cytometric analysis. In kind it is functional, cell-based. In a few lines: as §2
Data set [20] has as its system T98G. Kind of data set: Induction of apoptosis in human T98G cells assessed as cell death at 20 uM after 48 hrs by propidium iodide staining based flow cytometric analysis. The data set is classed as functional. In a few lines:
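T98G cells grown in DMEM with 10% heat-inactivated FBS and 2 mM L-glutamine at 37 °C, 5% CO2, then exposed 24–48 h (range 1–50 μM). Percent hypodiploid nuclei counted by flow cytometry, debris gated out. Three experiments in triplicate, mean ± SEM.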

Data set [21] relates to T98G. The experiment in a line: Anticancer activity against human T98G cells assessed as decrease in cell viability at 50 uM after 48 hrs by MTT assay. In kind it is functional. In a few lines:
as §5

Data set [22] addresses T2, MAP kinase p38 (Homo sapiens). The experiment in a line: Induction of p38 phosphorylation in human T98G cells at 20 uM after 30 to 60 mins for 2 hrs by Western blot analysis in presence of 5 mM NAC. The data set is classed as cell-based. The essentials:
as §1

Data set [23] deals with T98G. Kind of data set: Induction of apoptosis in human T98G cells assessed as increase in ROS production at 20 uM after 48 hrs by DCFH-DA staining-based flow cytometric analysis in presence of 10 uM ascorbic acid. In kind it is functional, cell-based.

By LD50 is commonly meant the dose at which mortality reaches 50%. Low values mean a more toxic substance, high ones a less toxic substance.

Calls of active or inactive are those of the source. The rule behind the calls is not given here.

T1 sequence (P27361 whole entry, looked up): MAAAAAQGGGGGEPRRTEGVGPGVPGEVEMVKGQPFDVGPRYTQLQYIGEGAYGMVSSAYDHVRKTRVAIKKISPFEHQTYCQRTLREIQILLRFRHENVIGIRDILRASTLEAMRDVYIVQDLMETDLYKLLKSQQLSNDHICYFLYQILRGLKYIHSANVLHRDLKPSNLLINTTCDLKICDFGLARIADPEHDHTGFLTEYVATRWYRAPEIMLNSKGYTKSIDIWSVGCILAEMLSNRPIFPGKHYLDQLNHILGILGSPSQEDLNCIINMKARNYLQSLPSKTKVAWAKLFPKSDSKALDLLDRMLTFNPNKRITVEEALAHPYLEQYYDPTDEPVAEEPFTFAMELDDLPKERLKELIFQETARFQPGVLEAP
T1 sequence (P28482 whole entry, looked up): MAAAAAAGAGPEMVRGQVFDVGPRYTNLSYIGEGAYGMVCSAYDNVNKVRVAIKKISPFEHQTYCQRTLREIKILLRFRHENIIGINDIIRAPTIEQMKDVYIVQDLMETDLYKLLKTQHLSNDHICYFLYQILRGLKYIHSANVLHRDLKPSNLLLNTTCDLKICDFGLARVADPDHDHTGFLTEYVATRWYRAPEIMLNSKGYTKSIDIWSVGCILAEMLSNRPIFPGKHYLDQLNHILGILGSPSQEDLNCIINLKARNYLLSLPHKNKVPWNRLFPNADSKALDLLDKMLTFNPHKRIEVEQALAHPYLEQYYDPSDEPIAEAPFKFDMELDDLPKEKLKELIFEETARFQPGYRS

Turning to `COc1cc(O)c(CC=C(C)C)c(O)c1C(=O)/C=C/c1ccc(O)cc1` [XANTHOHUMOL], the result (in [1]; in the data set with T98G [2]; in [5]; in the data set on T98G [8]; in the data set with T98G [12]; in the data set on U-87 MG) was Active. For the same compound, the outcome in the data set on T98G [14], in the data set with T98G [16], in the data set with T98G [18] and with T98G [19] was Active. Also, the result (in the data set with T98G [3]; in the data set on T98G [4]; in [7]; in the data set on T98G [10]; in the data set with T98G [15]; in the data set with T98G [17]) was inactive. The outcome (in data set [22]; with T98G [23]) was inactive. Moreover, the Activity was 50% with T98G [6]; “tde” in the data set with T98G [11]; “Dose-dependent effect” in the data set with T98G [13]; 40% with T98G [20]; 70% in the data set on T98G [21]. Moreover, the median lethal dose (LD50) in data set [9] is 500 mg/kg.

Values taken from ChEMBL document CHEMBL1932940, “Xanthohumol induces apoptosis in human malignant glioblastoma cells by increasing reactive oxygen species and activating MAPK pathways” (J Nat Prod, 2011).
